Assay results published in ChEMBL document CHEMBL5058577, “EUbOPEN Chemogenomics Library 2 (Multiplex)” (2022).

System: U2OS
Assay: Multiplex assay against U2OS
Assay type: toxicity, cell-based
Settings: human
Procedure, shortened: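 Live cells carried four stains from seeding: Hoechst33342, BioTracker Green Microtubule Cytoskeleton Dye, MitoTracker Red and Annexin V Alexa Fluor 680. They were imaged on a CQ1 microscope at 37°C and 5% CO2 after compound addition. Using CellPathfinder machine-learning gating, cells were split into Hoechst high-intensity objects or normal cells, normal cells into healthy, pyknosed or fragmented nuclei, and pyknosed cells into mitotic or apoptotic; tubulin, mitochondrial-mass and membrane-permeability phenotypes are per cents of healthy-nucleus cells.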

[1] = 12 h, 1 µM, compound concentration 1 uM, replicate 1
[2] = 12 h, 1 µM, compound concentration 1 uM, replicate 2
[3] = 12 h, 10 µM, compound concentration 10 uM, replicate 1
[4] = 12 h, 10 µM, compound concentration 10 uM, replicate 2
[5] = 24 h, 1 µM, compound concentration 1 uM, replicate 1
[6] = 24 h, 1 µM, compound concentration 1 uM, replicate 2
[7] = 24 h, 10 µM, compound concentration 10 uM, replicate 1
[8] = 24 h, 10 µM, compound concentration 10 uM, replicate 2
[9] = 48 h, 1 µM, compound concentration 1 uM, replicate 1
[10] = 48 h, 1 µM, compound concentration 1 uM, replicate 2
[11] = 48 h, 10 µM, compound concentration 10 uM, replicate 1
[12] = 48 h, 10 µM, compound concentration 10 uM, replicate 2

## O=C(CCCc1ccccc1)Nc1nc2ccccc2c(=O)s1
[1]
  Population Apoptotic (%): 92%
  Population Fragmented Nuclei (%): 26%
  Population Healthy Nuclei (%): 64%
  Population Hoechst High Intensity Objects (%): 2%
  Population Membrane Permeable-Phenotype (%): 4%
  Population Mitochondria Different-Phenotype (%): 2%
  Population Mitotic Cells (%): 7%
  Population Normal (%): 97%
  Population Pyknosed Nuclei (%): 9%
  Population Tubulin-Different-Phenotype (%): 1%
  Total Cell Count: 274
[2]
  Population Apoptotic (%): 55%
  Population Fragmented Nuclei (%): 17%
  Population Healthy Nuclei (%): 74%
  Population Hoechst High Intensity Objects (%): 0%
  Population Membrane Permeable-Phenotype (%): 7%
  Population Mitochondria Different-Phenotype (%): 3%
  Population Mitotic Cells (%): 44%
  Population Normal (%): 100%
  Population Pyknosed Nuclei (%): 7%
  Population Tubulin-Different-Phenotype (%): 2%
  Total Cell Count: 113
[3]
  Population Apoptotic (%): 72%
  Population Fragmented Nuclei (%): 31%
  Population Healthy Nuclei (%): 58%
  Population Hoechst High Intensity Objects (%): 2%
  Population Membrane Permeable-Phenotype (%): 2%
  Population Mitochondria Different-Phenotype (%): 0%
  Population Mitotic Cells (%): 28%
  Population Normal (%): 97%
  Population Pyknosed Nuclei (%): 9%
  Population Tubulin-Different-Phenotype (%): 1%
  Total Cell Count: 270
[4]
  Population Apoptotic (%): 100%
  Population Fragmented Nuclei (%): 20%
  Population Healthy Nuclei (%): 67%
  Population Hoechst High Intensity Objects (%): 4%
  Population Membrane Permeable-Phenotype (%): 7%
  Population Mitochondria Different-Phenotype (%): 6%
  Population Mitotic Cells (%): 0%
  Population Normal (%): 95%
  Population Pyknosed Nuclei (%): 11%
  Population Tubulin-Different-Phenotype (%): 6%
  Total Cell Count: 101
[5]
  Population Apoptotic (%): 79%
  Population Fragmented Nuclei (%): 22%
  Population Healthy Nuclei (%): 68%
  Population Hoechst High Intensity Objects (%): 1%
  Population Membrane Permeable-Phenotype (%): 4%
  Population Mitochondria Different-Phenotype (%): 2%
  Population Mitotic Cells (%): 20%
  Population Normal (%): 98%
  Population Pyknosed Nuclei (%): 9%
  Population Tubulin-Different-Phenotype (%): 2%
  Total Cell Count: 325
[6]
  Population Apoptotic (%): 84%
  Population Fragmented Nuclei (%): 17%
  Population Healthy Nuclei (%): 73%
  Population Hoechst High Intensity Objects (%): 0%
  Population Membrane Permeable-Phenotype (%): 8%
  Population Mitotic Cells (%): 15%
  Population Normal (%): 100%
  Population Tubulin-Different-Phenotype (%): 3%
  Total Cell Count: 141
[7]
  Population Apoptotic (%): 86%
  Population Fragmented Nuclei (%): 25%
  Population Healthy Nuclei (%): 65%
  Population Hoechst High Intensity Objects (%): 2%
  Population Membrane Permeable-Phenotype (%): 5%
  Population Mitochondria Different-Phenotype (%): 1%
  Population Mitotic Cells (%): 13%
  Population Normal (%): 97%
  Population Pyknosed Nuclei (%): 9%
  Population Tubulin-Different-Phenotype (%): 4%
  Total Cell Count: 319
[8]
  Population Apoptotic (%): 100%
  Population Fragmented Nuclei (%): 19%
  Population Healthy Nuclei (%): 71%
  Population Hoechst High Intensity Objects (%): 1%
  Population Membrane Permeable-Phenotype (%): 8%
  Population Mitochondria Different-Phenotype (%): 2%
  Population Mitotic Cells (%): 0%
  Population Normal (%): 98%
  Population Tubulin-Different-Phenotype (%): 3%
  Total Cell Count: 124
[9]
  Population Apoptotic (%): 91%
  Population Fragmented Nuclei (%): 13%
  Population Healthy Nuclei (%): 76%
  Population Hoechst High Intensity Objects (%): 7%
  Population Membrane Permeable-Phenotype (%): 3%
  Population Mitochondria Different-Phenotype (%): 2%
  Population Mitotic Cells (%): 8%
  Population Normal (%): 92%
  Population Pyknosed Nuclei (%): 9%
  Population Tubulin-Different-Phenotype (%): 1%
  Total Cell Count: 394
[10]
  Population Apoptotic (%): 87%
  Population Fragmented Nuclei (%): 19%
  Population Healthy Nuclei (%): 71%
  Population Hoechst High Intensity Objects (%): 5%
  Population Mitochondria Different-Phenotype (%): 3%
  Population Mitotic Cells (%): 12%
  Population Normal (%): 94%
  Population Pyknosed Nuclei (%): 8%
  Population Tubulin-Different-Phenotype (%): 6%
  Total Cell Count: 192
[11]
  Population Apoptotic (%): 91%
  Population Fragmented Nuclei (%): 20%
  Population Healthy Nuclei (%): 70%
  Population Hoechst High Intensity Objects (%): 2%
  Population Membrane Permeable-Phenotype (%): 5%
  Population Mitochondria Different-Phenotype (%): 0%
  Population Mitotic Cells (%): 8%
  Population Normal (%): 97%
  Population Pyknosed Nuclei (%): 8%
  Population Tubulin-Different-Phenotype (%): 3%
  Total Cell Count: 427
[12]
  Population Apoptotic (%): 95%
  Population Fragmented Nuclei (%): 15%
  Population Healthy Nuclei (%): 72%
  Population Hoechst High Intensity Objects (%): 0%
  Population Membrane Permeable-Phenotype (%): 9%
  Population Mitochondria Different-Phenotype (%): 3%
  Population Mitotic Cells (%): 4%
  Population Normal (%): 99%
  Population Pyknosed Nuclei (%): 12%
  Population Tubulin-Different-Phenotype (%): 5%
  Total Cell Count: 175
